According to ChEMBL document CHEMBL1141219, “Chemoenzymatic synthesis of a series of 4-substituted glutamate analogues and pharmacological characterization at human glutamate transporters subtypes 1-3” (J Med Chem, 2005):

Assays:
[1] = substrate: C[C@H](C[C@H](N)C(=O)O)C(=O)O; assay: (§1) Binding affinity to human EAAT1 expressed in HEK293 cells in FMP (FLPR) assay; assay type: functional, cell-based
Outline: (§2)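 HEK293 cells stably expressing the human transporter, seeded on poly-D-lysine plates in DMEM with 10% dialyzed FBS and G-418 for 16–24 h. Cells washed in Krebs buffer (pH 7.4), then loaded with FMP dye for 30 min at 37 °C. Read at room temperature, excitation 530 nm and emission 560 nm, for up to 1 min after substrate addition. Non-substrate inhibitors were preincubated and tested against 30 μM Glu. Seven-concentration curves from maximal responses, duplicate, at least three times.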

[2] = substrate: N[C@@H](CCC(=O)O)C(=O)O; assay: as §1; assay type: functional, cell-based; outline: as §2
[3] = substrate: N[C@@H](C[C@@H](O)C(=O)O)C(=O)O; assay: as §1; assay type: functional, cell-based; outline: as §2
[4] = substrate: N[C@@H](C[C@H](O)C(=O)O)C(=O)O; assay: as §1; assay type: functional, cell-based; outline: as §2
[5] = substrate: N[C@@H](CCC(=O)O)C(=O)O; assay: (§3) Binding affinity to human EAAT3 expressed in HEK293 cells in FMP (FLPR) assay; assay type: functional, cell-based; outline: as §2
[6] = substrate: N[C@@H](C[C@H](O)C(=O)O)C(=O)O; assay: as §3; assay type: functional, cell-based; outline: as §2
[7] = biological target: Excitatory amino acid transporter 3 (Homo sapiens) (UniProt P43005); assay: Binding affinity to human EAAT3 expressed in HEK293 cells in FMP (FLPR) assay

Protein | Km [1] | Km [2] | Km [3] | Km [4] | Km [5] | Km [6] | Km [7]
Excitatory amino acid transporter 1 (Homo sapiens), P43003 (protein) MTKSNGEEPKMGGRMERFQQGVRKRTLLAKKKVQNITKEDVKSYLFRNAFVLLTVTAVIVGTILGFTLRPYRMSYREVKYFSFPGELLMRMLQMLVLPLIISSLVTGMAALDSKASGKMGMRAVVYYMTTTIIAVVIGIIIVIIIHPGKGTKENMHREGKIVRVTAADAFLDLIRNMFPPNLVEACFKQFKTNYEKRSFKVPIQANETLVGAVINNVSEAMETLTRITEELVPVPGSVNGVNALGLVVFSMCFGFVIGNMKEQGQALREFFDSLNEAIMRLVAVIMWYAPVGILFLIAGKIVEMEDMGVIGGQLAMYTVTVIVGLLIHAVIVLPLLYFLVTRKNPWVFIGGLLQALITALGTSSSSATLPITFKCLEENNGVDKRVTRFVLPVGATINMDGTALYEALAAIFIAQVNNFELNFGQIITISITATAASIGAAGIPQAGLVTMVIVLTSVGLPTDDITLIIAVDWFLDRLRTTTNVLGDSLGAGIVEHLSRHELKNRDVEMGNSVIEENEMKKPYQLIAQDNETEKPIDSETKM | 13 µM | 9.2 µM | 1000 µM | 140 µM |  |  | 
Excitatory amino acid transporter 3 (Homo sapiens), P43005 (protein) MGKPARKGCEWKRFLKNNWVLLSTVAAVVLGITTGVLVREHSNLSTLEKFYFAFPGEILMRMLKLIILPLIISSMITGVAALDSNVSGKIGLRAVVYYFCTTLIAVILGIVLVVSIKPGVTQKVGEIARTGSTPEVSTVDAMLDLIRNMFPENLVQACFQQYKTKREEVKPPSDPEMNMTEESFTAVMTTAISKNKTKEYKIVGMYSDGINVLGLIVFCLVFGLVIGKMGEKGQILVDFFNALSDATMKIVQIIMCYMPLGILFLIAGKIIEVEDWEIFRKLGLYMATVLTGLAIHSIVILPLIYFIVVRKNPFRFAMGMAQALLTALMISSSSATLPVTFRCAEENNQVDKRITRFVLPVGATINMDGTALYEAVAAVFIAQLNDLDLGIGQIITISITATSASIGAAGVPQAGLVTMVIVLSAVGLPAEDVTLIIAVDWLLDRFRTMVNVLGDAFGTGIVEKLSKKELEQMDVSSEVNIVNPFALESTILDNEDSDTKKSYVNGGFAVDKSDTISFTQTSQF |  |  |  |  | 25 µM | 81 µM | 1000 µM
